≈ marks a conversion by molar mass, not a printed value. Calls of active or inactive are those of the source. The rule behind the calls is not given here.
Key:
[1] = test system: HeLa; assay: Cytotoxicity against human HeLa cells assessed as cell survival after 72 hrs by MTT assay; format: functional, cell-based
Summary of the method: (§1)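 Cells seeded (HeLa 2000, MDA-MB-453 3000, others 5000 per well), treated 24 h later (K562 after 2 h). Five double-diluted final concentrations, 200–12.5 μM, from 10 mM DMSO stocks, in RPMI-1640 with 10% FBS, pH 7.2, 72 h. MTT 4 h at 37 °C, SDS added, A570 read next day. Survival relative to medium control; IC50 from survival curves; triplicate; cisplatin positive control.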

[2] = test system: A549; assay: Cytotoxicity against human A549 cells assessed as cell survival after 72 hrs by MTT assay; format: functional, cell-based; conditions: A549, 72 h; summary of the method: as §1
[3] = Cytotoxicity against human Fem-X cells assessed as cell survival after 72 hrs by MTT assay; format: functional, cell-based; summary of the method: as §1
[4] = test system: K562; assay: Cytotoxicity against human K562 cells assessed as cell survival after 72 hrs by MTT assay; format: functional, cell-based; conditions: K562, 72 h; summary of the method: as §1
[5] = test system: MDA-MB-453; assay: Cytotoxicity against human MDA-MB-453 cells assessed as cell survival after 72 hrs by MTT assay; format: functional, cell-based; conditions: MDA-MB-453, 72 h; summary of the method: as §1
[6] = test system: MRC5; assay: Cytotoxicity against human MRC5 cells assessed as cell survival after 72 hrs by MTT assay; format: cell-based; conditions: MRC5, 72 h; summary of the method: as §1
[7] = test system: Staphylococcus aureus; assay: Antibacterial activity against Staphylococcus aureus ATCC 6538 after 24 hrs by microbroth double dilution method; format: functional; conditions: ATCC 6538, 24 h
Summary of the method: (§2)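 Microbroth double dilution in Mueller Hinton broth; compound stock 10 mg/mL in DMSO serially halved across rows. Wells inoculated with 10 μL culture at 10^6 cells/mL, incubated 37 °C for 24 h. Amikacin row as positive control, DMSO row as negative control. MIC taken as lowest concentration inhibiting bacterial growth.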

[8] = test system: Kocuria rhizophila; assay: Antibacterial activity against Kocuria rhizophila ATCC 9341 after 24 hrs by microbroth double dilution method; format: functional; conditions: ATCC 9341, 24 h; summary of the method: as §2
[9] = test system: Bacillus subtilis; assay: Antibacterial activity against Bacillus subtilis ATCC 6633 after 24 hrs by microbroth double dilution method; format: functional; conditions: ATCC 6633, 24 h; summary of the method: as §2
[10] = test system: Micrococcus luteus; assay: Antibacterial activity against Micrococcus luteus ATCC 4698 after 24 hrs by microbroth double dilution method; format: functional; conditions: ATCC 4698, 24 h; summary of the method: as §2
[11] = test system: Micrococcus flavus; assay: Antibacterial activity against Micrococcus flavus ATCC 10240 after 24 hrs by microbroth double dilution method; format: functional; conditions: ATCC 10240, 24 h; summary of the method: as §2
[12] = test system: Clostridium sporogenes; assay: Antibacterial activity against Clostridium sporogenes ATCC 19404 after 24 hrs by microbroth double dilution method; format: functional; conditions: ATCC 19404, 24 h; summary of the method: as §2
[13] = test system: Escherichia coli; assay: Antibacterial activity against Escherichia coli ATCC 25922 after 24 hrs by microbroth double dilution method; format: functional; conditions: ATCC 25922, 24 h; summary of the method: as §2
[14] = test system: Proteus hauseri; assay: Antibacterial activity against Proteus hauseri ATCC 13315 after 24 hrs by microbroth double dilution method; format: functional; conditions: ATCC 13315, 24 h; summary of the method: as §2
[15] = test system: Salmonella enterica; assay: Antibacterial activity against Salmonella enterica ATCC 13076 after 24 hrs by microbroth double dilution method; format: functional; conditions: ATCC 13076, 24 h; summary of the method: as §2
[16] = test system: Pseudomonas aeruginosa; assay: Antibacterial activity against Pseudomonas aeruginosa ATCC 9027 after 24 hrs by microbroth double dilution method; format: functional; conditions: ATCC 9027, 24 h; summary of the method: as §2
[17] = test system: Candida albicans; assay: Antifungal activity against Candida albicans ATCC 10231 after 24 hrs by microbroth double dilution method; format: functional
[18] = test system: Saccharomyces cerevisiae; assay: Antifungal activity against Saccharomyces cerevisiae ATCC 9763 after 24 hrs by microbroth double dilution method; format: functional
[19] = test system: Aspergillus brasiliensis; assay: Antifungal activity against Aspergillus brasiliensis ATCC 16404 after 24 hrs by microbroth double dilution method; format: functional
[20] = test system: Artemia salina; assay: Cytotoxicity in Brine shrimp assessed as nauplii mortality after 24 hrs; format: organism-based; conditions: in vivo
Summary of the method: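 Artemia salina eggs hatched in aerated tap water with dried yeast at 18–20 °C under illumination for 48 h, and freshly hatched nauplii were used. Compounds in DMSO (0.01–1 mg) were added to 950 µL artificial seawater containing 10–20 nauplii, with 5% final DMSO. After 24 h under illumination at room temperature, dead and surviving nauplii were counted and statistically analysed.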

Row | Compound | IC50 [1] | IC50 [2] | IC50 [3] | IC50 [4] | IC50 [5] | IC50 [6] | MIC [7] | MIC [8] | MIC [9] | MIC [10] | MIC [11] | MIC [12] | MIC [13] | MIC [14] | MIC [15] | MIC [16] | LC50 [20] | MIC ([17]; ATCC 10231, 24 h) | MIC ([18]; ATCC 9763, 24 h) | MIC ([19]; ATCC 16404, 24 h) | other results
1 | CC1=CCC[C@H]2[C@](C)(CC3=CC(=O)C=CC3=O)[C@@H](C)CC[C@]12C [AVARONE] | 18.1 µM | 30 µM | 40.3 µM | 17.1 µM | 16.7 µM | > 200 µM | 40.1 µM (≈ 12.5 µg/mL) | 20 µM (≈ 6.26 µg/mL) | 80.1 µM (≈ 25 µg/mL) | 2000 µM (≈ 625 µg/mL) | 20 µM (≈ 6.26 µg/mL) | 20 µM (≈ 6.26 µg/mL) | 441 µM (≈ 138 µg/mL) | 27.6 µM (≈ 8.61 µg/mL) | 55.1 µM (≈ 17.2 µg/mL) | 13.8 µM (≈ 4.31 µg/mL) | 170 ppm | – | – | – | MIC [17]: inactive; MIC [18]: inactive; MIC [19]: inactive
2 | CC1=CCC[C@H]2[C@](C)(CC3=CC(=O)C(N4CCC[C@H]4C(=O)O)=CC3=O)[C@@H](C)CC[C@]12C | 36.2 µM | 49.2 µM | 39.6 µM | 35.4 µM | 60.6 µM | 96 µM | 91.5 µM (≈ 39 µg/mL) | 735 µM (≈ 313 µg/mL) | 183 µM (≈ 77.9 µg/mL) | 91.5 µM (≈ 39 µg/mL) | 183 µM (≈ 77.9 µg/mL) | 369 µM (≈ 157 µg/mL) | 91.5 µM (≈ 39 µg/mL) | 183 µM (≈ 77.9 µg/mL) | 183 µM (≈ 77.9 µg/mL) | 183 µM (≈ 77.9 µg/mL) | 706.6 ppm | 23 µM (≈ 9.79 µg/mL) | 45.8 µM (≈ 19.5 µg/mL) | 735 µM (≈ 313 µg/mL) | –
3 | CSCC[C@H](NC1=CC(=O)C=C(C(C)(C)C)C1=O)C(=O)O | 77.4 µM | > 200 µM | 34.8 µM | 88.5 µM | 151 µM | > 200 µM | 1010 µM (≈ 313 µg/mL) | 2010 µM (≈ 626 µg/mL) | 2010 µM (≈ 626 µg/mL) | 505 µM (≈ 157 µg/mL) | 2010 µM (≈ 626 µg/mL) | 2010 µM (≈ 626 µg/mL) | 1010 µM (≈ 313 µg/mL) | 2010 µM (≈ 626 µg/mL) | 2010 µM (≈ 626 µg/mL) | 2010 µM (≈ 626 µg/mL) | 360.2 ppm | 505 µM (≈ 157 µg/mL) | 505 µM (≈ 157 µg/mL) | 2010 µM (≈ 626 µg/mL) | –
4 | C[C@H](NC1=CC(=O)C=C(C(C)(C)C)C1=O)C(=O)O | 89.1 µM | > 200 µM | 20.1 µM | 77.6 µM | 112 µM | > 200 µM | 1250 µM (≈ 313 µg/mL) | 4980 µM (≈ 1250 µg/mL) | 2490 µM (≈ 626 µg/mL) | 1250 µM (≈ 313 µg/mL) | 2490 µM (≈ 626 µg/mL) | 2490 µM (≈ 626 µg/mL) | 1250 µM (≈ 313 µg/mL) | 4980 µM (≈ 1250 µg/mL) | 2490 µM (≈ 626 µg/mL) | 2490 µM (≈ 626 µg/mL) | 393.8 ppm | 626 µM (≈ 157 µg/mL) | 626 µM (≈ 157 µg/mL) | 1240 µM (≈ 312 µg/mL) | –
5 | CC1=CCC[C@H]2[C@](C)(CC3=CC(=O)C=C(N[C@@H](Cc4ccccc4)C(=O)O)C3=O)[C@@H](C)CC[C@]12C | 14.6 µM | 40.1 µM | 17.3 µM | 20.5 µM | 16.6 µM | > 200 µM | 10.3 µM (≈ 4.91 µg/mL) | 331 µM (≈ 157 µg/mL) | 20.6 µM (≈ 9.81 µg/mL) | 10.3 µM (≈ 4.91 µg/mL) | 82.1 µM (≈ 39.1 µg/mL) | 82.1 µM (≈ 39.1 µg/mL) | 10.3 µM (≈ 4.91 µg/mL) | 82.1 µM (≈ 39.1 µg/mL) | 20.6 µM (≈ 9.81 µg/mL) | 20.6 µM (≈ 9.81 µg/mL) | 96.7 ppm | 164 µM (≈ 78.1 µg/mL) | 10.3 µM (≈ 4.91 µg/mL) | 1320 µM (≈ 626 µg/mL) | –
6 | NYSTATIN | – | – | – | – | – | – | – | – | – | – | – | – | – | – | – | – | – | – | – | – | MIC [17]: 2700 µM; MIC [18]: 1350 µM; MIC [19]: 1350 µM
7 | CC1=CCC[C@H]2[C@](C)(CC3=CC(=O)C=C(N[C@@H](Cc4c[nH]c5ccccc45)C(=O)O)C3=O)[C@@H](C)CC[C@]12C | 16.2 µM | 39.6 µM | 14.8 µM | 16.1 µM | 22.9 µM | 157 µM | 19.1 µM (≈ 9.81 µg/mL) | 305 µM (≈ 157 µg/mL) | 37.9 µM (≈ 19.5 µg/mL) | 19.1 µM (≈ 9.81 µg/mL) | 37.9 µM (≈ 19.5 µg/mL) | 37.9 µM (≈ 19.5 µg/mL) | 19.1 µM (≈ 9.81 µg/mL) | 37.9 µM (≈ 19.5 µg/mL) | 19.1 µM (≈ 9.81 µg/mL) | 37.9 µM (≈ 19.5 µg/mL) | – | 305 µM (≈ 157 µg/mL) | < 2.39 µM | 1220 µM (≈ 626 µg/mL) | –

Source: ChEMBL document CHEMBL3627646, “Synthesis and biological activity of amino acid derivatives of avarone and its model compound” (Bioorg Med Chem, 2015)
